Published values of several laboratories.
Each line is one published result; the experiments were not run side by side.
Organism: Plasmodium falciparum
Read-out: parasite growth

Structure (SMILES) | method | strain | time | setting | EC50
COc1cc(C(=O)N(C)C)ccc1-c1cc2nccc(-c3ccc4ccncc4c3)c2o1 | – | 3D7 | 72 h | blood stage | 997 nM
CCCNCC(O)COc1ccccc1C(=O)CCc1ccccc1 (centres unmarked) | SYBR Green | K1 | – | drug-resistant strain, blood stage | 920 nM
CCn1cc(-c2nc(C)no2)c(=O)c2cc(F)c(N3CCN(C(C)=O)CC3)cc21 | – | 3D7 | 72 h | blood stage | > 10000 nM
COc1ncc(Nc2ccnc3cc(-c4ccc(S(=O)(=O)N5CCN(C)CC5)cc4)ccc23)cn1 | – | D6 | – | drug-resistant strain, blood stage | 50 nM
CC/N=C(\c1ccc(OC)c(OC)c1)N1CCCc2cc(C3=NNC(=O)SC3C)ccc21 (centres unmarked) | – | 3D7 | 72 h | blood stage | 1790 nM
CCn1cc(C(=O)N2CCOCC2)c(=O)c2cc(F)c(N3CCC(C)CC3)cc21 | – | 3D7 | 72 h | blood stage | > 10000 nM
C[C@H]1[C@@H](O)O[C@@H]2O[C@@]3(C)CC[C@H]4[C@H](C)CC[C@@H]1[C@@]24OO3 | – | NF54 | 48 h | gametocyte | 11.5 nM
CCn1cc(-c2nc(C)no2)c(=O)c2cc(F)c(N3CCCC(C)C3)cc21 (centres unmarked) | – | 3D7 | 72 h | blood stage | 114 nM
Cc1ccc(Nc2ccnc3cc(-c4ccc(S(=O)(=O)N5CCN(C)CC5)cc4)ccc23)cn1 | – | D6 | – | drug-resistant strain, blood stage | 22 nM
CNS(=O)(=O)c1ccccc1Nc1nc(Nc2ccc(N3CCOCC3)cc2OC)ncc1Br | – | 3D7 | 72 h | blood stage | 282 nM
CN1CCN(c2ncc(-c3ccc4c(Nc5ccc(OCc6cccc(F)c6)c(Cl)c5)ccnc4c3)cn2)CC1 | – | D6 | – | drug-resistant strain, blood stage | 26 nM
CCn1cc(-c2cccnc2)c(=O)c2cc(F)c(N3CCC(C)CC3)cc21 | – | 3D7 | 72 h | blood stage | > 10000 nM
CN1CCN(S(=O)(=O)c2ccc(-c3ccc4c(Nc5cnc(C#N)cn5)ccnc4c3)cc2)CC1 | – | D6 | – | drug-resistant strain, blood stage | 120 nM
COc1ccc(OCCCO)cc1-c1cn2cc(-c3nnc(NCCCCc4ccccc4)o3)ccc2n1 | – | 3D7 | 72 h | blood stage | 2980 nM
CC(C)(C)OC(=O)Nc1ccc2c(Nc3ccc(OCc4cccc(F)c4)c(Cl)c3)ccnc2c1 | – | D6 | – | drug-resistant strain, blood stage | 50 nM
CCn1cc(-c2nc(C)no2)c(=O)c2cc(F)c(N3CCC(c4ccccc4)CC3)cc21 | – | 3D7 | 72 h | blood stage | 30 nM
COc1ccc(Nc2ccnc3cc(-c4cnc(N5CCN(C)CC5)nc4)ccc23)cc1Cl | – | D6 | – | drug-resistant strain, blood stage | 35 nM
CCn1cc(C(N)=O)c(=O)c2cc(F)c(N3CCC(C)CC3)cc21 | – | 3D7 | 72 h | blood stage | 390 nM
CNS(=O)(=O)c1ccccc1Nc1nc(Nc2cc(OC)c(OC)cc2C)ncc1Br | – | 3D7 | 72 h | blood stage | 153 nM
CCOC(=O)c1c(NC(=O)c2ccccc2)sc2c(O)c(CCN(C)C)ccc12 | – | 3D7 | 48 h | blood stage | ≤ 200 nM
